These results are taken from ChEMBL document CHEMBL4196149, “Antiproliferative Alkaloids from Alangium longiflorum, an Endangered Tropical Plant Species” (J Nat Prod, 2018).

Test [1] relates to KB. In words: Antiproliferative activity against human KB cells at 40 uM after 72 hrs by SRB assay. The test is classed as functional, cell-based. On the technique in general: In SRB staining, fixed cells bind dye roughly in proportion to their protein.
Test [2] is filed under the species Homo sapiens. In words: Antiproliferative activity against human KBVIN cells at 40 uM after 72 hrs by SRB assay. The format is functional, cell-based.
The subject of test [3] is MDA-MB-231. Description: Antiproliferative activity against human MDA-MB-231 cells at 40 uM after 72 hrs by SRB assay. The format is functional, cell-based.
For test [4], the system named is A549. In words: Antiproliferative activity against human A549 cells at 40 uM after 72 hrs by SRB assay. The format is functional, cell-based.
The test system of test [5] is MCF7. In words: Antiproliferative activity against human MCF7 cells at 40 uM after 72 hrs by SRB assay. The format is functional, cell-based.
Test [6] can be described thus: Antiproliferative activity against human KBVIN cells after 72 hrs by SRB assay. The test is classed as functional, cell-based. In short, it runs like this: (§1)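 SRB assay. Cell suspensions were seeded at 4000–12 000 cells/well in RPMI-1640 with 2 mM L-glutamine, 25 mM HEPES, 10% FBS, streptomycin and penicillin. Cells were exposed to compounds for 72 h. For the time course, cells were plated 24 h before treatment and then exposed for 24, 48 or 72 h. Cells were fixed in 10% TCA and stained with 0.04% SRB. Bound dye was dissolved in 10 mM Tris and read at 515 nm.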

Test [7] in a line: Antiproliferative activity against human KBVIN cells after 24 hrs by SRB assay. The format is functional, cell-based. In short, it runs like this:
as §1

The nature of test [8]: Antiproliferative activity against human KBVIN cells after 48 hrs by SRB assay. The test is classed as functional, cell-based. In a few lines:
as §1

The test system of the next test is Leukemia cell. Description: Antiproliferative activity against human leukemia cells at 10 to 100 nM after 48 hrs by SRB assay. The format is functional, cell-based.
Test [9] has as its system A549. In words: Antiproliferative activity against human A549 cells after 24 hrs by SRB assay. The test is classed as functional, cell-based. To be noted: A549, 24 h. In short, it runs like this: (§2)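 Time-course: cells seeded at 4000–12 000 per well 24 h before compound exposure for 24, 48 or 72 h, as named in the line. Cells then fixed in 10% trichloroacetic acid, stained with 0.04% SRB, and dye solubilized in 10 mM Tris base read at 515 nm. […] Medium RPMI-1640 with 10% FBS.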

Another test concerns Prostatic carcinoma cell. In words: Antiproliferative activity against human prostate cancer cells at 10 to 100 nM after 48 hrs by SRB assay. The format is functional.
The species named for test [10] is Homo sapiens. Description: Antiproliferative activity against human […] cells at 10 to 100 nM after 48 hrs by SRB assay. The test is classed as functional, cell-based.
Test [11] has as its system KB. Description: Antiproliferative activity against human KB cells after 48 hrs by SRB assay. The format is functional, cell-based.
In test [12] the test system is MDA-MB-231. Description: Antiproliferative activity against human MDA-MB-231 cells after 24 hrs by SRB assay. Particulars: MDA-MB-231, 24 h. The format is functional, cell-based.
For test [13], the system named is A549. In words: Antiproliferative activity against human A549 cells after 48 hrs by SRB assay. The format is functional, cell-based. Particulars: A549, 48 h. In a few lines: as §2
Test [14] concerns MCF7. Description: Antiproliferative activity against human MCF7 cells after 24 hrs by SRB assay. The test is classed as functional, cell-based. Particulars: MCF7, 24 h.
For test [15], the system named is MCF7. Description: Antiproliferative activity against human MCF7 cells after 48 hrs by SRB assay. Particulars: MCF7, 48 h. The test is classed as functional, cell-based.
Another test concerns Ovarian carcinoma cell. In words: Antiproliferative activity against human ovarian cancer cells at 10 to 100 nM after 48 hrs by SRB assay. The test is classed as functional, cell-based.
Another test has as its system NCI/ADR-RES. In words: Antiproliferative activity against human NCI-ADR-RES cells after 48 hrs by SRB assay.
The next test has as its system CNS carcinoma cell. In words: Antiproliferative activity against human CNS cancer cells at 10 to 100 nM after 48 hrs by SRB assay. The format is functional, cell-based.
A further test concerns Melanoma cell. In words: Antiproliferative activity against human melanoma cells at 10 to 100 nM after 48 hrs by SRB assay. The test is classed as functional, cell-based.
The test system of test [16] is MCF7. Description: Antiproliferative activity against human MCF7 cells after 72 hrs by SRB assay. The test is classed as functional, cell-based. Particulars: MCF7, 72 h.
In the next test the test system is Breast carcinoma cell. In words: Antiproliferative activity against human breast cancer cells at 10 to 100 nM after 48 hrs by SRB assay. The test is classed as functional, cell-based.
For test [17], the system named is KB. In words: Antiproliferative activity against human KB cells after 24 hrs by SRB assay. The format is functional, cell-based.
The test system of test [18] is MDA-MB-231. Description: Cell cycle arrest in human MDA-MB-231 cells assessed as accumulation at sub-G1 phase at 10 times IC50 after 48 hrs by propidium iodide staining based flow cytometry. The test is classed as functional. In a few lines:
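DMSO served as vehicle control and combretastatin A-4 at 0.1 μM as the G2/M-arrest control. Harvested cells were fixed and stained with propidium iodide plus RNase. DNA content was analysed by flow cytometry, and sub-G1 cells were counted. Each experiment was done at least twice.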

The test system of test [19] is MDA-MB-231. Description: Antiproliferative activity against human MDA-MB-231 cells after 48 hrs by SRB assay. The format is functional, cell-based. Particulars: MDA-MB-231, 48 h.
The test system of test [20] is MDA-MB-231. In words: Antiproliferative activity against human MDA-MB-231 cells after 72 hrs by SRB assay. The format is functional, cell-based. Particulars: MDA-MB-231, 72 h.
For test [21], the species on record is Homo sapiens. In words: Antiproliferative activity against human non-small cell lung cancer cells at 10 to 100 nM after 48 hrs by SRB assay. The test is classed as functional.
In test [22] the test system is KB. In words: Antiproliferative activity against human KB cells after 72 hrs by SRB assay. The test is classed as functional, cell-based.
The species named for test [23] is Homo sapiens. Description: Antiproliferative activity against human renal cancer cells at 10 to 100 nM after 48 hrs by SRB assay. The format is functional, cell-based.
Test [24] relates to A549. In words: Antiproliferative activity against human A549 cells after 72 hrs by SRB assay. The format is functional, cell-based. To be noted: A549, 72 h. In a few lines: as §2

Active and inactive are the calls of the source. The rule behind the calls is not given here. Where only a bound is given, the exact number is not on record here.

Regarding `C=C[C@H]1[C@H](O[C@@H]2O[C@H](CO)[C@@H](O)[C@H](O)[C@H]2OC(=O)/C=C/c2cc(OC)c(O)c(OC)c2)OC=C2C(=O)N3CCc4cc(O)c(O)cc4[C@H]3C[C@H]21`, the result with KB [1], in the test filed under Homo sapiens [2], with MDA-MB-231 [3], with A549 [4] and in the test with MCF7 [5] was inactive.

A word on the IC50: it is the concentration that gives 50% inhibition. In the case of `CC(=O)O[C@H]1C(=O)[C@@]2(C)[C@H]([C@H](OC(=O)c3ccccc3)[C@]3(O)C[C@H](OC(=O)[C@H](O)[C@@H](NC(=O)c4ccccc4)c4ccccc4)C(C)=C1C3(C)C)[C@]1(OC(C)=O)CO[C@@H]1C[C@@H]2O` [PACLITAXEL], the IC50 was 2380 nM in test [6], above 3000 nM in test [7] and 2880 nM in [8].

As for `CC[C@H]1CN2CCc3c(cc(OC)c(OC)c3O)[C@@H]2C[C@@H]1C[C@H]1NCCc2c1[nH]c1ccc(O)cc21`, the outcome in the test with Leukemia cell, with Prostatic carcinoma cell, in the test filed under Homo sapiens [10], in the test on Ovarian carcinoma cell, in the test on NCI/ADR-RES and with CNS carcinoma cell was Active. Also, the result in the test on Melanoma cell, in the test on Breast carcinoma cell, with MDA-MB-231 [18], in the test filed under Homo sapiens [21] and in the test listed under Homo sapiens [23] was Active. The IC50 in the test on A549 [9] was 210 nM; with KB [11] it was 150 nM; in the test on MDA-MB-231 [12] it was 60 nM; in the test with A549 [13], 230 nM; in test [6], above 10000 nM; in the test with MCF7 [14], 120 nM. Further, the IC50 worked out at 8900 nM in test [7]; 160 nM in the test with MCF7 [15]; 210 nM in the test on MCF7 [16]; 90 nM with KB [17]; 80 nM in the test on MDA-MB-231 [19]; 80 nM with MDA-MB-231 [20]. Moreover, the IC50 was found to be 210 nM in the test on KB [22], 11100 nM in test [8] and 280 nM in the test on A549 [24].

On to `C=C[C@H]1[C@H](O[C@@H]2O[C@H](CO)[C@@H](O)[C@H](O)[C@H]2OC(=O)/C=C/c2cc(OC)c(O)c(OC)c2)OC=C2C(=O)N3CCc4cc(O)c(OC)cc4[C@H]3C[C@H]21`, for which the result with KB [1], in the test listed under Homo sapiens [2], in the test on MDA-MB-231 [3], in the test with A549 [4] and in the test with MCF7 [5] was inactive.

`CC[C@H]1CN2CCc3cc(O)c(OC)cc3[C@@H]2C[C@@H]1C[C@H]1NCCc2c1[nH]c1ccc(O)cc21`: the IC50 was 360 nM with A549 [9]; 470 nM with KB [11]; 190 nM in the test with MDA-MB-231 [12]; 300 nM in the test with A549 [13]; above 10000 nM in test [6]; 250 nM in the test on MCF7 [14]. Besides, the IC50 in [7] is above 10000 nM; with MCF7 [15] it was 270 nM; in the test on MCF7 [16], 380 nM; in the test on KB [17], 290 nM; in the test with MDA-MB-231 [19], 230 nM; with MDA-MB-231 [20] it was 220 nM. Besides, the 50% inhibitory concentration (IC50) in the test with KB [22] is 620 nM; in [8], above 10000 nM; in the test on A549 [24], 620 nM.

With `COc1cccc2c1C(=O)c1c(O)c3c(c(O)c1C2=O)C[C@@](O)(C(=O)CO)C[C@@H]3O[C@H]1C[C@H](N)[C@H](O)[C@H](C)O1` [DOXORUBICIN], the half-maximal inhibitory concentration (IC50) with KB [11] is 340 nM; in test [6], above 1000 nM; in test [7], above 1000 nM; in the test with KB [17], 820 nM; in the test on KB [22], 220 nM; in test [8], above 1000 nM.
